Screening results (PubChem BioAssay)
Hits are enriched below; roughly 0.72% of the tested compounds scored in any of these assays.
mIAP activ: mouse IAP activation. muIAP, CDP-Star luminescence, 30 min; stronger effect = higher value; 1 = vehicle-only enzyme signal, 0 = enzyme-free wells. 0.24% of 330,000 active. activation factor at 10 µM;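 active = activation factor of at least 2 at 20 µM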
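also added = chemiluminescent substrate CDP-Star | test system = mouse IAP enzyme | signal = chemiluminescence readout | compound = DMSO-dissolved test compounds | incubation = 30 min at room temperature | benchmarks = DMSO wells, no-enzyme wells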
bIAP inh: blocks bovine intestinal alkaline phosphatase activity | purified bovine IAP, CDP-star luminescence, 30 min | inhibition, % at 20 µM | 190,000 tested, under 10 active;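 active = over 50% inhibition of intestinal alkaline phosphatase at 20 µM in the single-dose screen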
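Assay system – bovine IAP enzyme · Quantity – bovine IAP at 1/65,000,000 final dilution · Detection – CDP-star luminescence signal · Times – 30 min reaction at room temperature · Also added – CDP-star substrate at 30 µM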
mIAP block: mouse IAP inhibition. purified mouse IAP, CDP-Star luminescence, 30 min. inhibition, % at 10 µM. 0.2% of 330,000 active;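 active = inhibition of at least 40% at 10 µM in the primary screen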;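 also: plate controls were DMSO with enzyme for no effect and no enzyme wells for full effect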
bIAP act: increases bovine intestinal alkaline phosphatase activity. purified bovine IAP, CDP-star luminescence, 30 min; stronger effect = higher value; fold of DMSO-control signal, blank-subtracted. activation factor at 20 µM. 0.17% of 200,000 active;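 active = activation factor of 2 or more at 20 µM, a signal rise over negative controls twice the positive control's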
hIAP block: blocks human intestinal alkaline phosphatase; P09923; purified IAP, CDP-Star luminescence, 30 min; inhibition, % at 10 µM; 0.12% of 330,000 active; AID 2544;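 active = inhibition reaching a set limit with compound at 10 µM in the primary screen, cut at about 35% in these data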;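 also: plate controls were DMSO wells with enzyme for no effect and no-enzyme buffer wells for full effect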
Target sequence (P09923 whole entry, looked up): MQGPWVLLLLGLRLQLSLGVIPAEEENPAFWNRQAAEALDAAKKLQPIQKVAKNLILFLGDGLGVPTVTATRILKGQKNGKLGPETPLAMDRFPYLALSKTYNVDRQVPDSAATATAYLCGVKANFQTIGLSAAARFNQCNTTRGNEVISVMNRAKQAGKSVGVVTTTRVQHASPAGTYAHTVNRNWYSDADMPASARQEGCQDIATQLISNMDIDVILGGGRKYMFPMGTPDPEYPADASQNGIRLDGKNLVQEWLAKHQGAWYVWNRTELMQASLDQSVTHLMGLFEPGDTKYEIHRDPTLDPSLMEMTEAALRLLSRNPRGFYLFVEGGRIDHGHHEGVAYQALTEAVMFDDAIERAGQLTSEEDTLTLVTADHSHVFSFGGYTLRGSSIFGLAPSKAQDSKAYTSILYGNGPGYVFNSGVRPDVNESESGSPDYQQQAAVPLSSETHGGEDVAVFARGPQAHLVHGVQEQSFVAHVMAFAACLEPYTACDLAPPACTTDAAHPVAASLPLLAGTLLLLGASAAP
hIAP act: human IAP activation; P09923; purified human IAP, CDP-Star luminescence, 30 min; stronger effect = higher value; 1 = vehicle-only enzyme, 0 = enzyme-free background; activation factor at 10 µM; 0.16% of 330,000 active; AID 2524;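 active = activation factor of the enzyme at least 2-fold when tested at 20 µM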
mIAP inh confirm: mouse IAP inhibition confirmation; 4.7% of 11,000 active; inhibition, % at 10 µM; shares compounds with mIAP block; purified mouse IAP, CDP-Star luminescence, 30 min;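 active = inhibition of at least 40% at 10 µM in either of the two replicates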;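 also: plate controls were DMSO wells with enzyme for no effect and buffer wells lacking enzyme for full effect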
Numbers without * were called inactive; i = inactive; . = no result given.

SMILES | mIAP activ | bIAP inh | mIAP block | bIAP act | hIAP block | hIAP act | mIAP inh confirm
O=C(Nc1nc(-c2ccco2)c(-c2ccco2)s1)c1c(F)cccc1Cl | 0.3 | . | 70* | . | 16 | 0.84 | 72*
CCOc1ccc(C(=O)C[n+]2ccccc2C)cc1 | 0.97 | 12 | 3 | 0.9 | -6 | 1.1 | .
CC(=O)Nc1ccc(S(=O)(=O)N(Cc2ccccc2)C(C)C)cc1 | 0.98 | 8 | 2 | 0.9 | 0 | 1 | .
COCCN=c1scc(-c2ccco2)n1/N=C/c1ccc(O)c(O)c1O | 0.46 | 4 | 54* | 1 | -21 | 1.2 | 53*
CCN(C1CCCCC1)S(=O)(=O)CCNC(=O)c1ccccc1 | 0.98 | . | 2 | . | 8 | 0.92 | .
CC(C)CN(C(=O)CN1C(=O)NC2(CCc3ccccc32)C1=O)C1CCS(=O)(=O)C1 (stereo unspecified) | 1 | . | -5 | . | 14 | 0.86 | .
Cc1nn(C(=O)CCC(=O)NCCc2ccccc2)c2ccccc12 | 0.95 | . | 4 | . | 13 | 0.87 | .
CC(=O)Nc1ccc(NC(=O)Nc2ccc(C)c(C)c2)cc1 | 1.2 | -5 | -20 | 1.1 | 22 | 0.79 | .
C=CCn1c(Oc2ccc(C=O)cc2OCC)nc2c1c(=O)n(C)c(=O)n2C | 0.93 | . | 7 | . | 3 | 0.97 | .
O=C1c2c(O)cc(O)cc2O[C@H](c2ccc(O)c(O)c2)[C@H]1O | 0.49 | . | 51* | . | -5 | 1.1 | 59*
CCOC(=O)c1ccc(Nc2ncnc3nc[nH]c23)cc1 | 0.96 | -16 | 4 | 1.2 | -78 | 1.8 | .
O=C(N/N=C/c1ccco1)c1cccc(S(=O)(=O)Nc2ccccc2Cl)c1 | 0.47 | 27 | 54* | 0.7 | 10 | 0.9 | 61*
COc1cccc(-c2c[nH]c(=O)[nH]c2=O)c1 | 1 | 11 | -1 | 0.9 | 13 | 0.87 | .
O=C(NCCCCc1ccccc1)Nc1cccc(F)c1 | 2.5* | . | -146 | . | -18 | 1.2 | -129
Cc1ccc(C)c(CN2CCC(CNC(=O)CCc3nnc4ccc(N5CCCCC5)nn34)CC2)c1 | 1 | . | 0 | . | 5 | 0.95 | .
O=C(Nc1ccc(Cl)cc1)Nc1ccc(Cl)c(Cl)c1 | 3.3* | . | -227 | . | -17 | 1.2 | -127
CCCc1c(NC(=O)Nc2ccc(F)cc2)cnn1-c1ccc(Cl)cc1 | 3.8* | . | -278 | . | -43 | 1.4 | -142
O=c1c(O)c(-c2ccc(O)c(O)c2)oc2cc(O)cc(O)c12 | 0.17 | . | 83* | . | -9 | 1.1 | 91*
C[C@H](CO)N1C[C@H](C)[C@@H](CN(C)C(=O)Nc2ccccc2)Oc2ccc(NC(=O)Nc3ccc4c(c3)OCO4)cc2C1=O | 3* | . | -202 | . | -1 | 1 | -117
FC(F)Oc1ccc(NC(=S)NC2CCSc3ccccc32)cc1 (stereo unspecified) | 5.1* | . | -406 | . | -46 | 1.5 | -175
CCCn1c(N)c(C(c2ccc(C(=O)OC)cc2)N2CCN(c3ccccc3)CC2)c(=O)[nH]c1=O (stereo unspecified) | 1.2 | -45 | -18 | 1.4 | -1 | 1 | .
Cc1cccc(N2CSC3=C(C#N)C(c4ccc(C)o4)CC(=O)N3C2)c1 (stereo unspecified) | 0.42 | -1 | 58* | 1 | -5 | 1.1 | 63*
CSC1=NSC2=NC(=O)/C(=C/c3coc4ccc(O)cc4c3=O)C(=N)N12 | 0.44 | 37 | 56* | 0.6 | -4 | 1 | 55*
C[C@H](CO)N1C[C@H](C)[C@H](CN(C)Cc2ccc(Oc3ccccc3)cc2)Oc2ccc(NC(=O)Nc3cccc4ccccc34)cc2CC1=O | 2.8* | . | -176 | . | 0 | 1 | -103
O=c1[nH]c2ccc(S(=O)(=O)N3CCCCC3)cc2o1 | 0.2 | 11 | 80* | 0.9 | 4 | 0.96 | 74*
SMILES | mIAP activ | bIAP inh | mIAP block | bIAP act | hIAP block | hIAP act | mIAP inh confirm
Cc1cc(C)cc(NC(=O)NCC2CCN(Cc3cc(C)ccc3C)CC2)c1 | 3.6* | . | -256 | . | -61 | 1.6 | -132
O=C(CC(=O)c1ccccc1)Nc1ccccc1 | 0.95 | . | 5 | . | 7 | 0.93 | .
C#CCOCCOCCOCCNc1nc(N2CCN(C(=O)CCCCCCCCCCNC(=O)[C@H]([C@@H](C)CC)n3cc(CCCCN=C(N)N)nn3)CC2)nc(N2CCN(C(=O)CCCCCCCCCCNC(=O)[C@H](CCCN=C(N)N)n3cc(C[C@@H](C)CC)nn3)CC2)n1 | 4.4* | . | -343 | . | -49 | 1.5 | i
COC(=O)c1cc(O)cc(OC)c1Oc1cc(C)cc(O)c1C(=O)O | 0.47 | . | 53* | . | 5 | 0.95 | 67*
C#CCOCCOCCOCCNc1nc(N2CCN(C(=O)CCCCCCCCCCNC(=O)[C@@H](CCSC)n3cc(CCO)nn3)CC2)nc(N2CCN(C(=O)CCCCCCCCCCNC(=O)[C@H](CCCN=C(N)N)n3cc(C[C@@H](C)CC)nn3)CC2)n1 | 7.7* | . | i | . | -58 | 1.6 | i
NNC(=O)c1oc2nc(-c3ccco3)cc(-c3ccco3)c2c1N | 0.38 | . | 62* | . | 8 | 0.92 | 72*
Cc1cc(SCC(=O)NCC(c2cccs2)N2CCOCC2)c(C)cc1Br (stereo unspecified) | 1 | . | 0 | . | -6 | 1.1 | .
O=C(Nc1cnn(Cc2ccccc2)c1)NC12CC3CC(CC(C3)C1)C2 | 2.1* | 4 | -112 | 1 | 16 | 0.84 | -105
O=C1N=c2ccccc2=C1c1sc(=S)n(NC(=O)c2ccccc2)c1O | 0.36 | . | 64* | . | -25 | 1.3 | 64*
O=[N+]([O-])c1ccc(N/N=C/C=C/c2ccco2)cc1 | 0.73 | . | 26 | . | 26 | 0.74 | .
O=C(NCCCc1ccccc1)Nc1ccccc1 | 1.3 | 2 | -35 | 1 | -1 | 1 | .
Cc1csc(N)n1 | 0.97 | 12 | 3 | 0.9 | -2 | 1 | .
O=C(CN1C(=O)/C(=C/c2ccccc2)SC1=S)NNC(=O)c1ccccc1O | 0.59 | -3 | 41* | 1 | -58 | 1.6 | 43*
COC(=O)[C@@]12CCCN1[C@H](c1ccc(-c3cccc(Cl)c3)cc1)[C@H]1C(=O)N(C)C(=O)[C@H]12 | 1.1 | . | -8 | . | -9 | 1.1 | .
COc1ccc(-c2ccccc2[C@H]2[C@@H]3C=CC[C@@H](C)[C@@H]3C(=O)N2Cc2ccccc2)cc1 | 0.99 | . | 1 | . | . | . | .
CCN(Cc1ccccc1)c1ccc(N=Nc2nn(C)c(C)c2[N+](=O)[O-])cc1 | 0.66 | 6 | 34 | 0.9 | 35 | 0.65 | .
c1coc(C2Nc3cccc4cccc(c34)N2)c1 | 0.48 | 31 | 52* | 0.7 | -3 | 1 | 69*
CC(C)Oc1ccc(CNC(=S)Nc2ccccc2)cc1Cl | 1.9 | . | -86 | . | -30 | 1.3 | .
COc1ccccc1CNC(=O)COc1cc2c(c3oc(=O)cc(C)c13)CCC(C)(C)O2 | 0.99 | . | 1 | . | 6 | 0.94 | .
